ChEMBL document CHEMBL3286131, “Design, synthesis and systematic evaluation of cytotoxic 3-heteroarylisoquinolinamines as topoisomerases inhibitors” (Eur J Med Chem, 2014)
“And” between values parts separate entries of the source, which are not always exact repeats. Equal entries are not always repeated.

Experiments:
[1] = molecular target: T1, DNA topoisomerase 1 (Homo sapiens) (UniProt P11387); test: Inhibition of recombinant human DNA topoisomerase-1-mediated relaxation of supercoiled DNA pBR322 at 20 uM after 7 hrs using ethidium bromide staining by agarose gel electrophoresis analysis
T1 sequence (whole entry): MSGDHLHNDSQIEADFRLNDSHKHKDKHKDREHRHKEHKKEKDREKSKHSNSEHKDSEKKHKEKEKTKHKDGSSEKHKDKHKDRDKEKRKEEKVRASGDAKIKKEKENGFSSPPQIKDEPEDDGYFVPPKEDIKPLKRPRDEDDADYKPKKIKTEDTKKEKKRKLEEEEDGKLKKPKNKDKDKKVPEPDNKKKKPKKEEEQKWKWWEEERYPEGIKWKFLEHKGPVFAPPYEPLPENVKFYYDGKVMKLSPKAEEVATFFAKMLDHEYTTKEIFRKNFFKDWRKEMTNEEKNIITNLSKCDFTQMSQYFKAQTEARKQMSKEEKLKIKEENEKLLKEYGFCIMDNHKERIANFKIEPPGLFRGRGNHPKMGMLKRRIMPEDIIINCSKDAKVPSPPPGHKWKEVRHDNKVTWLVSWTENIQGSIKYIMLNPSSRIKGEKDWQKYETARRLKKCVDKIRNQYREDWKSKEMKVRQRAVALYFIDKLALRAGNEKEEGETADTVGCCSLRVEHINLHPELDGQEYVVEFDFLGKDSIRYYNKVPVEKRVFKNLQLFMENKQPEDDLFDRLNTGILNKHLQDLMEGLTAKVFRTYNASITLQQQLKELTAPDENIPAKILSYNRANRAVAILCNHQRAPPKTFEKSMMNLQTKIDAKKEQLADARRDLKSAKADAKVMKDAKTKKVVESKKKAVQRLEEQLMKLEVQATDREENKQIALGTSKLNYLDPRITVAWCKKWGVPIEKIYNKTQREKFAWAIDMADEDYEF
In short: (§1)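 pBR322 (100 ng) incubated with recombinant human topo I (0.4 units) ± compound for 30 min at 37 °C. Buffer: 10 mM Tris-HCl pH 7.9, 150 mM NaCl, 0.1% BSA, 1 mM spermidine, 5% glycerol. Quenched with sarcosyl stop solution. 1% agarose gel run at 15 V for 7 h in TAE, ethidium bromide stain, supercoiled DNA quantified under UV.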

[2] = molecular target: DNA topoisomerase 2-alpha (Homo sapiens) (UniProt P11388); test: Inhibition of human DNA topoisomerase-2a-mediated relaxation of supercoiled DNA pBR322 at 100 uM after 4 hrs using ethidium bromide staining by agarose gel electrophoresis analysis
Chain of DNA topoisomerase 2-alpha (Homo sapiens) (P11388 whole entry): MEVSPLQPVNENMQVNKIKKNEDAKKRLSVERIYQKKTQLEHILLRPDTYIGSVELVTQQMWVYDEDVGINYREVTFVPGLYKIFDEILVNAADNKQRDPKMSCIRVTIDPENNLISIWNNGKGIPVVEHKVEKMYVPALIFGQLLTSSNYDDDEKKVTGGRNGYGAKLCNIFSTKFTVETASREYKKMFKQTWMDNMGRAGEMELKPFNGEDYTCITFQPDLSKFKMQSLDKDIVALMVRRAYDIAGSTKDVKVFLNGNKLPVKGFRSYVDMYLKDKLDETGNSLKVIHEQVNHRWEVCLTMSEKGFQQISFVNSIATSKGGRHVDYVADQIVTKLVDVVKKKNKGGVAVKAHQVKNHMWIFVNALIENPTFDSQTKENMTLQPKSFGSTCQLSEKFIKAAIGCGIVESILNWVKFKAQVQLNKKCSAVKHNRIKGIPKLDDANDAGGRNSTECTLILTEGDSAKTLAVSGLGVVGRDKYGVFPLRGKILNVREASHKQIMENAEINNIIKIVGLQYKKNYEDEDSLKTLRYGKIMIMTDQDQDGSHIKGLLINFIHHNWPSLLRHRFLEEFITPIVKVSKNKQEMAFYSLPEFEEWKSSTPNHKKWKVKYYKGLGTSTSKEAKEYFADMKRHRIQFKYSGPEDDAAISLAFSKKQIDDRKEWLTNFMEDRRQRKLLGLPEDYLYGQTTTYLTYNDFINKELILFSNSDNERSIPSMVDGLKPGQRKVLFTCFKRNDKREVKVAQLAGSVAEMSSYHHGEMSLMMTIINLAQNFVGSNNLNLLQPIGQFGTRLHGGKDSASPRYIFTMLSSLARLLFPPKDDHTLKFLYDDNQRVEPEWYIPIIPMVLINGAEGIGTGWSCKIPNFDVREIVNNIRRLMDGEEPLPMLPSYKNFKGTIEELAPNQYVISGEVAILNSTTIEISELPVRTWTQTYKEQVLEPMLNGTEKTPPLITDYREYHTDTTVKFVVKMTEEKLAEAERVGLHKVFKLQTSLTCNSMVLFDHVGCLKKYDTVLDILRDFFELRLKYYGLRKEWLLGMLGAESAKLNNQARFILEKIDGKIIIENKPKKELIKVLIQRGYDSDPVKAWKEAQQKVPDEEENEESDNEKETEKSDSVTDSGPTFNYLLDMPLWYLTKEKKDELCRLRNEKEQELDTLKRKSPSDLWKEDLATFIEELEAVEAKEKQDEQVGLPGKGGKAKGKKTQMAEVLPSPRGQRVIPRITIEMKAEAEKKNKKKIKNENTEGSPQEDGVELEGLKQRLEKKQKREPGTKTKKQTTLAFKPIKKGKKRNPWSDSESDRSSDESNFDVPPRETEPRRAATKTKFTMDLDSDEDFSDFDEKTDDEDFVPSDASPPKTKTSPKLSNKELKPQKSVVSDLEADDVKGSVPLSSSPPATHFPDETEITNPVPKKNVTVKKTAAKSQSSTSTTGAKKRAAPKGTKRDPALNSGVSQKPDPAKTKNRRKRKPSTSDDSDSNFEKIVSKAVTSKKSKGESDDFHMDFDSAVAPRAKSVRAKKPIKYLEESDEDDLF
In short: (§2)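 Supercoiled pBR322 (200 ng) incubated with human topo IIα (1 unit) ± compound for 30 min at 30 °C. Buffer: 10 mM Tris-HCl pH 7.9, 50 mM NaCl, 50 mM KCl, 5 mM MgCl2, 1 mM EDTA, 1 mM ATP, BSA. Stopped with EDTA. 1% agarose gel run at 25 V for 4 h in TAE, ethidium bromide stain, supercoiled DNA quantified by UV imaging.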

[3] = molecular target: T1, DNA topoisomerase 1 (Homo sapiens); test: Inhibition of recombinant human DNA topoisomerase-1-mediated relaxation of supercoiled DNA pBR322 at 100 uM after 7 hrs using ethidium bromide staining by agarose gel electrophoresis analysis; in short: as §1
[4] = molecular target: DNA topoisomerase 2-alpha (Homo sapiens) (UniProt P11388); test: Inhibition of human DNA topoisomerase-2a-mediated relaxation of supercoiled DNA pBR322 at 20 uM after 4 hrs using ethidium bromide staining by agarose gel electrophoresis analysis; in short: as §2
[5] = system: T47D; test: Cytotoxicity against human T47D cells after 2 days; assay type: functional, cell-based; details: Homo sapiens, T47D, 48 h
In short: (§3)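 Cells seeded at 2-4 × 10^4 per well in medium with 10% FBS and incubated overnight at 37 °C, 5% CO2. Graded compound concentrations added on day 2. CCK-8 reagent added on day 4 for a further 4 h, absorbance read at 450 nm. IC50 from a four-parameter logistic fit; mean ± S.D. of three experiments run in triplicate.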

[6] = Cytotoxicity against human HCT15 cells after 2 days; assay type: functional, cell-based, HCT-15; details: Homo sapiens, HCT-15, 48 h; in short: as §3
[7] = system: DU-145; test: Cytotoxicity against human DU145 cells after 2 days; assay type: functional, cell-based; in short: as §3
[8] = Cytotoxicity against human MCF10A cells after 2 days; assay type: cell-based, MCF-10A; in short: as §3
[9] = system: HeLa; test: Cell cycle arrest in human HeLa cells assessed as accumulation at sub-G0/G1 phase after 24 hrs using […] by flow cytometry analysis relative to control; assay type: functional, cell-based
In short: (§4)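 HeLa cells exposed to graded compound concentrations for 24 h, harvested by centrifugation, PBS-washed twice, fixed overnight on ice in 70% ethanol. Stained with 10 μg/mL propidium iodide plus 0.5 mg/mL RNase and 0.1% Triton X-100 in PBS, 30 min at 37 °C in the dark. Flow cytometry gates: sub-G0/G1, G0/G1, S, G2/M.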

[10] = system: HeLa; test: Cell cycle arrest in human HeLa cells assessed as accumulation at G2/M phase phase after 24 hrs using […] by flow cytometry analysis relative to control; assay type: functional, cell-based; in short: as §4
[11] = system: HeLa; test: Cell cycle arrest in human HeLa cells assessed as accumulation at S phase phase at 5 uM after 24 hrs using ethidium bromide staining by flow cytometry analysis relative to control; assay type: functional; details: in the assay text read “propidium iodide staining” for “ethidium bromide staining”; in short: as §4
[12] = system: HeLa; test: Cell cycle arrest in human HeLa cells assessed as accumulation at G2/M phase phase at 50 uM after 24 hrs using […] by flow cytometry analysis relative to control; assay type: functional; in short: as §4
[13] = system: HeLa; test: Cell cycle arrest in human HeLa cells assessed as accumulation at G2/M phase phase at 5 uM after 24 hrs using ethidium bromide staining by flow cytometry analysis relative to control; assay type: functional; details: in the assay text read “propidium iodide staining” for “ethidium bromide staining”; in short: as §4
[14] = system: HeLa; test: Cell cycle arrest in human HeLa cells assessed as accumulation at sub-G0/G1 phase at 50 uM after 24 hrs using […] by flow cytometry analysis relative to control; assay type: functional; in short: as §4
[15] = system: HeLa; test: Cell cycle arrest in human HeLa cells assessed as accumulation at S phase phase at 25 uM after 24 hrs using […] by flow cytometry analysis relative to control; assay type: functional; in short: as §4
[16] = system: HeLa; test: Cell cycle arrest in human HeLa cells assessed as accumulation at G0/G1 phase phase at 50 uM after 24 hrs using […] by flow cytometry analysis relative to control; assay type: functional; in short: as §4
[17] = system: HeLa; test: Cell cycle arrest in human HeLa cells assessed as accumulation at sub-G0/G1 phase at 10 uM after 24 hrs using ethidium bromide staining by flow cytometry analysis relative to control; assay type: functional; details: in the assay text read “propidium iodide staining” for “ethidium bromide staining”; in short: as §4
[18] = system: HeLa; test: Cell cycle arrest in human HeLa cells assessed as accumulation at G2/M phase phase at 25 uM after 24 hrs using […] by flow cytometry analysis relative to control; assay type: functional; in short: as §4
[19] = system: HeLa; test: Cell cycle arrest in human HeLa cells assessed as accumulation at S phase phase at 10 uM after 24 hrs using ethidium bromide staining by flow cytometry analysis relative to control; assay type: functional; details: in the assay text read “propidium iodide staining” for “ethidium bromide staining”; in short: as §4
[20] = system: HeLa; test: Cell cycle arrest in human HeLa cells assessed as accumulation at G0/G1 phase phase at 10 uM after 24 hrs using ethidium bromide staining by flow cytometry analysis relative to control; assay type: functional; details: in the assay text read “propidium iodide staining” for “ethidium bromide staining”; in short: as §4
[21] = system: HeLa; test: Cell cycle arrest in human HeLa cells assessed as accumulation at S phase phase at 50 uM after 24 hrs using […] by flow cytometry analysis relative to control; assay type: functional; in short: as §4
[22] = system: HeLa; test: Cell cycle arrest in human HeLa cells assessed as accumulation at sub-G0/G1 phase at 25 uM after 24 hrs using […] by flow cytometry analysis relative to control; assay type: functional; in short: as §4
[23] = system: HeLa; test: Cell cycle arrest in human HeLa cells assessed as accumulation at G0/G1 phase phase at 25 uM after 24 hrs using […] by flow cytometry analysis relative to control; assay type: functional; in short: as §4
[24] = system: HeLa; test: Cell cycle arrest in human HeLa cells assessed as accumulation at G0/G1 phase phase at 5 uM after 24 hrs using ethidium bromide staining by flow cytometry analysis relative to control; assay type: functional; details: in the assay text read “propidium iodide staining” for “ethidium bromide staining”; in short: as §4
[25] = system: HeLa; test: Cell cycle arrest in human HeLa cells assessed as accumulation at G2/M phase phase at 10 uM after 24 hrs using ethidium bromide staining by flow cytometry analysis relative to control; assay type: functional; details: in the assay text read “propidium iodide staining” for “ethidium bromide staining”; in short: as §4

## Cc1ccc2cc(-c3cccs3)nc(N3CCCCC3)c2c1
[1]
  inhibition: 0%
[2]
  inhibition: 3.6% and 13.7%
[3]
  inhibition: 77.5% and 89.6%

## c1csc(-c2cc3ccccc3c(N3CCNCC3)n2)c1
[1]
  inhibition: 0.6% and 4.8%
[4]
  inhibition: 0%

## Cc1ccc2c(N3CCCCC3)nc(-c3cccs3)cc2c1
[1]
  inhibition: 0%
[4]
  inhibition: 1.1%

## c1csc(-c2cc3ccccc3c(N3CCCCC3)n2)c1
[2]
  inhibition: 42.9% and 48.1%
[4]
  inhibition: 0.5% and 1.8%
[3]
  inhibition: 0%

## Cc1ccc2c(N3CCOCC3)nc(-c3cccs3)cc2c1
[4]
  inhibition: 1.7%
[3]
  inhibition: 0%

## Cc1ccc2c(NCc3ccccc3)nc(-c3cccs3)cc2c1
[2]
  inhibition: 68.9%
[5]
  IC50: 6.57 µM
[6]
  IC50: 8.62 µM
[4]
  inhibition: 1.1%
[3]
  inhibition: 0%
[7]; Homo sapiens, DU-145, 48 h
  IC50: > 50 µM
[8]; Homo sapiens, MCF-10A, 48 h
  IC50: > 50 µM

## Cc1ccc2cc(-c3cccs3)nc(N3CCOCC3)c2c1
[1]
  inhibition: 1.1% and 3.7%
[2]
  inhibition: 0% and 5.1%
[3]
  inhibition: 71.9% and 77.9%

## Nc1nc(-c2cccs2)cc2ccccc12
[2]
  inhibition: 14.6% and 22.5%
[9]
  Activity: Dose-dependent effect
[4]
  inhibition: 0%
[10]
  Activity: Dose-dependent effect
[3]
  inhibition: 0%

## Cc1ccc2cc(-c3cccs3)nc(N3CCN(C)CC3)c2c1
[1]
  inhibition: 0%
[2]
  inhibition: 0%
[3]
  inhibition: 29.6% and 35.9%

## Cc1ccc2c(N3CCNCC3)nc(-c3cccs3)cc2c1
[1]
  inhibition: 0%
[4]
  inhibition: 0%
[3]
  inhibition: 59% and 59.6%

## Cc1ccc2cc(-c3cccs3)nc(N3CCNCC3)c2c1
[11]
  Activity: 11.32%
[1]
  inhibition: 0%
[2]
  inhibition: 22.1%
[12]
  Activity: 1.35%
[13]
  Activity: 14.91%
[14]
  Activity: 90.48%
[5]
  IC50: 1.14 µM
[6]
  IC50: 1.29 µM
[15]
  Activity: 4.72%
[16]
  Activity: 6.92%
[17]
  Activity: 5.76%
[18]
  Activity: 18.81%
[19]
  Activity: 10.13%
[20]
  Activity: 68.71%
[21]
  Activity: 1.26%
[22]
  Activity: 26.67%
[3]
  inhibition: 10.7%
[7]; Homo sapiens, DU-145, 48 h
  IC50: 4.15 µM
[23]
  Activity: 49.19%
[24]
  Activity: 65.59%
[25]
  Activity: 14.5%
[8]; Homo sapiens, MCF-10A, 48 h
  IC50: 5.54 µM

## c1csc(-c2cc3ccccc3c(N3CCOCC3)n2)c1
[4]
  inhibition: 0%
[3]
  inhibition: 0%

## Cc1ccc2c(N3CCNCC3)nc(-c3cccs3)cc2c1.Cl
[11]
  Activity: 13.49%
[12]
  Activity: 0%
[13]
  Activity: 12.75%
[14]
  Activity: 98.87%
[5]
  IC50: 7.57 µM
[6]
  IC50: 0.94 µM
[15]
  Activity: 0.67%
[16]
  Activity: 0.57%
[17]
  Activity: 86.88%
[18]
  Activity: 0.27%
[19]
  Activity: 1.6%
[20]
  Activity: 6.13%
[21]
  Activity: 0.17%
[22]
  Activity: 96.03%
[7]; du-145
  IC50: 11.7 µM
[23]
  Activity: 1.64%
[24]
  Activity: 59.04%
[25]
  Activity: 0.58%
[8]; mcf-10a
  IC50: 8.18 µM

## CCN1CCN(c2nc(-c3cccs3)cc3ccc(C)cc23)CC1
[1]
  inhibition: 6.5%
[2]
  inhibition: 0%
